Data on three compounds can be found in article PMC3574193 (Journal of medicinal chemistry, 2013).

The structures appear in SMILES notation. “Also recorded” adds a separate entry of the source.

The conditions of series [1]: cited from earlier work.
A short description of series [2]: Preliminary half-life studies in rats. In kind it is in vivo. To be noted: data not shown.
The target in the next series is T1, human Trx W31A mutant (Homo sapiens, UniProt P10599, W31A).
T1 sequence (P10599 1-105 W31A): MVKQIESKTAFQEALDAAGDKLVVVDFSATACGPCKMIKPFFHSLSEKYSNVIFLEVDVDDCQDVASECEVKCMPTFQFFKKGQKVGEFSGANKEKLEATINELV
Nature of the series: In vitro thioredoxin activity assay with W31A mutant. In kind it is biochemical. To be noted: W31A mutant of human Trx. The method in brief: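 Pre-reduced enzyme was desalted by spin column, quantified by A280 and used within 2 h. It was reacted with test compound, 10 µM each, in 0.1 M phosphate-citrate pH 6.0 at room temperature. Aromatic product accumulation was fitted exponentially for kinh/Ki.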

Series [3] deals with T2, extracellular TG2 in T84 enterocytic cells (Homo sapiens, UniProt P21980).
T2 sequence (P21980 1-687): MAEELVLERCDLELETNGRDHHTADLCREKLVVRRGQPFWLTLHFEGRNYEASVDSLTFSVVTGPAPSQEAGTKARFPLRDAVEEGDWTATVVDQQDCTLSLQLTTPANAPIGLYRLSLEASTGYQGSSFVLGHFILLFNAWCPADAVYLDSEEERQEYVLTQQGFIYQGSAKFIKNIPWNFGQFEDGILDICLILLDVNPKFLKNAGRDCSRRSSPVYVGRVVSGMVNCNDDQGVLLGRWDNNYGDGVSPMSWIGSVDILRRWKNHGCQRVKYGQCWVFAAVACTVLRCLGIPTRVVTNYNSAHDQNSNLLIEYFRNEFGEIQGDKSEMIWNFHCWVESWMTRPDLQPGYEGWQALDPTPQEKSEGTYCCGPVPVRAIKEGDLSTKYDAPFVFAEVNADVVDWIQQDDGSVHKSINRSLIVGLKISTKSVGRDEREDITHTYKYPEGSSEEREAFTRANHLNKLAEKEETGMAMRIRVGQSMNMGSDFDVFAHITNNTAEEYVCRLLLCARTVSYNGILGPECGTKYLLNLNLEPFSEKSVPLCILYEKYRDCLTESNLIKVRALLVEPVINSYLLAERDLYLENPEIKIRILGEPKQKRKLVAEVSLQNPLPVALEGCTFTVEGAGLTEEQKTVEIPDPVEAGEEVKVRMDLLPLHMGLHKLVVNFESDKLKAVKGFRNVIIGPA
Put plainly: Trx-mediated TG2 activation in T84 enterocytic cells. In kind it is cell-based. To be noted: 25 µM ERW1041E.

For `CCC(C)SSc1ncc[nH]1` (stereo not shown) [Compound 1, 2-(sec-butyldisulfanyl)-1H-imidazole], the half-life in humans result in series [1] is on record as “extremely short half-life”. In series [2], the half-life in rats result is “short half-life”.
Take `CCC(C)SSc1nc2ccccc2[nH]1` (stereo not shown) [Compound 14, 2-(sec-butyldisulfanyl)-1H-benzo[d]imidazole]: the “kinh/Ki with W31A Trx” value at human Trx W31A mutant was 23700 M⁻¹ s⁻¹.
For `O=C(NC[C@@H]1CC(Br)=NO1)[C@@H]1CCCN1C(=O)OCc1cnc2ccccc2c1` [ERW1041E, (S)-quinolin-3-ylmethyl 2-((((S)-3-bromo-4,5-dihydroisoxazol-5-yl)methyl)carbamoyl)pyrrolidine-1-carboxylate], the “effect on Trx mediated 5BP incorporation” value in series [3] was “fully suppressed; also recorded: completely blocked”.
